Rtt109 Vps75 = inhibitors of Candida albicans Rtt109/Vps75 histone acetyltransferase; inhibition, % at 34.9 µM; purified Rtt109/Vps75, ThioGlo CoA-SH fluorescence, 4 h; Q5AAJ8; 0.16% of 330,000 active;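 active = inhibition of at least 50% in every replicate; inconclusive = best replicate reaches 50% inhibition but some replicates fall short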
Target sequence (Q5AAJ8 whole entry, looked up): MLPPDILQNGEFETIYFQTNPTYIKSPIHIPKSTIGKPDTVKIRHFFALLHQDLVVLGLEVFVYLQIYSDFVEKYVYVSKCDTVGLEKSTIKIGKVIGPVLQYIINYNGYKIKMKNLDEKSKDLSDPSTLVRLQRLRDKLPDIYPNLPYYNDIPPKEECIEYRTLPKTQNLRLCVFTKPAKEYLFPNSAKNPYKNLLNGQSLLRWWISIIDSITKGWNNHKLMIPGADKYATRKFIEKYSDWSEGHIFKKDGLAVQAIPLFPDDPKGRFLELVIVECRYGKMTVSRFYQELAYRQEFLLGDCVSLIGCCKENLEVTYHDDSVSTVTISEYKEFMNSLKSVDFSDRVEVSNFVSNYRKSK
CAL PDZ FP-1 = inhibitors of human CAL PDZ peptide binding; Q9HD26; purified CAL PDZ, TMR-peptide fluorescence polarization, 1 h; inhibition, % at 20 µM; 0.02% of 330,000 active; AID 504414;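 active = highest replicate inhibition of at least 40%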
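material = purified tagged CAL PDZ domain construct (CerCALP) | buffer or medium = sodium phosphate/NaCl buffer pH 7.4 with TCEP, IgG, Thesit | reagent = TMR-labelled reporter peptide T*-PRC34 bound in PDZ groove | incubation = 1 h room-temperature incubation prior to read | measured by = fluorescence polarization (mP) | evaluation = percent inhibition from loss of millipolarization | control set = unlabelled peptide and DMSO controls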
CAL PDZ FP-2 = inhibitors of human CAL PDZ peptide binding. inhibition, % at 24.9 µM. Q9HD26. 0.92% of 300,000 active. purified CAL PDZ, TMR-peptide fluorescence polarization, 1 h. AID 602252;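 active = mean inhibition of at least 30% with at least half of replicates also reaching 30%; inconclusive = no clear call, values can overlap the other calls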
DYRK1A inh = blocks rat Dyrk1A kinase activity. Q63470. ADP-Glo luminescence, NFATc1 peptide. inhibition, % at 12.5 µM. 0.43% of 310,000 active; in the data active = inhibition above about 50%
ALR inh = human ALR oxidase inhibition via reduced H2O2; 3.8% of 290,000 active; P55789; AID 485317; inhibition, % (no concentration beside the values); purified ALR, DTT oxidation, H2O2 HRP-luminol luminescence;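 active = mean replicate inhibition above about 79%, with every replicate also reaching it, limit read from the data; inconclusive = only one of the two criteria met; inactive = mean below limit and not every replicate reaching it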
Target sequence (P55789 whole entry, looked up): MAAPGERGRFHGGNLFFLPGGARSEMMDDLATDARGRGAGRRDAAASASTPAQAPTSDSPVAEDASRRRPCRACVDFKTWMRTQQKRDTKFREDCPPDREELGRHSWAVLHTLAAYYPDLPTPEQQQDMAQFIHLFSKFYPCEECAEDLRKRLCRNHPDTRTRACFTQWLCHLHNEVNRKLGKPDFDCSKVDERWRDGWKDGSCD
Numbers stand for hits; . = inactive; ? = inconclusive; / = no result given. Compounds with a hit are over-represented: about 4.3% of the library has one in this group of screens.

SMILES | Rtt109 Vps75 | CAL PDZ FP-1 | CAL PDZ FP-2 | DYRK1A inh | ALR inh
CCN(C(=O)CSc1nc(C)nc2sc(C)c(C)c12)C1CCS(=O)(=O)C1 (centres undefined) | . | . | . | / | /
Cc1noc(C)c1CSc1nc2ccccc2s1 | . | . | . | . | /
O=C(Nc1nnc(-c2ccncc2)o1)c1ccccc1 | . | . | . | . | 87
COc1cccc2c(N/N=C/c3ccc(O)c(O)c3)cc(C)nc12 | . | . | / | . | 99
CCc1cccc(OCC(=O)Nc2cc(S(=O)(=O)N3CCOCC3)ccc2N2CCCC2)c1 | . | . | . | . | .
COc1cc(/C=C(\C#N)C(=O)N2CCCCC2)ccc1O | . | . | . | . | 98.9
CCOC(=O)c1ccc(-n2c(CCC(=O)O)ccc2-c2cccs2)cc1 | . | . | . | . | .
O=C(CC(SCc1ccco1)c1ccc(O)cc1)c1cccs1 (centres undefined) | . | . | . | . | 95.6
Cc1ccc(/C=C2\C(=O)Nc3ccccc32)o1 | . | . | . | 80.9 | .
CCOc1ccc(NC(=O)CSc2nc(O)c(C)c(=O)n2-c2ccc(F)cc2)cc1 | . | . | . | . | 99.5
CC(=O)OCC(=O)C1(O)CCC2C3CC(F)C4=CC(=O)CCC4(C)C3C(=O)CC21C (centres undefined) | . | . | 130 | / | /
Cn1c(/C=C/c2ccc(Cl)cc2)c([N+](=O)[O-])c(=O)n(C)c1=O | . | . | . | . | /
COc1cccc(NC(=O)C2C3C=CC(O3)C2C(=O)NCc2cccnc2)c1 (centres undefined) | . | . | . | . | 98
O=C(/C=C/Nc1ccc([N+](=O)[O-])cc1Br)c1cccc2ccccc12 | 51.2 | . | . | . | .
c1ccc2[nH]c(-c3cnco3)cc2c1 | . | . | . | . | .
COC(=O)c1sccc1NC(=O)CC1NCCNC1=O (centres undefined) | . | . | 130 | . | .
O=C(CNC(=O)c1ccc(Cl)cc1Cl)OCc1ccccc1 | . | . | . | . | .
CCN(CC)S(=O)(=O)c1ccc(NC(=S)NC(=O)C2CCC2)cc1 | . | . | 54 | / | /
CC1=CC(c2ccc(Cl)cc2)n2nc(NC(=O)CCC(=O)O)nc2N1 (centres undefined) | . | . | . | . | .
COc1ccccc1C(=O)COC(=O)Cc1n[nH]c(=O)c2ccccc12 | . | . | 31 | . | .
CCSC1=NC2(CCCCC2)Nc2sc3c(c21)CCCC3 | . | . | . | . | .
COc1cccc(N2C(=NC(=O)CCc3ccccc3)SC3CS(=O)(=O)CC32)c1 (centres undefined) | . | . | / | . | .
CCOC(=O)C1=C(CS(=O)(=O)c2ccccc2)NC(=O)NC1c1cc(OC)c(O)c(OC)c1 (centres undefined) | . | . | . | . | .
O=C(/C=C/c1ccco1)NC(=S)Nc1cccc(C(=O)O)c1 | . | . | . | . | 96.4
CCCCCCCCNc1ccccc1S(=O)(=O)NCc1ccccc1 | . | . | . | / | /
SMILES | Rtt109 Vps75 | CAL PDZ FP-1 | CAL PDZ FP-2 | DYRK1A inh | ALR inh
Brc1ccc(CSc2nnc(-c3cnccn3)n2Cc2ccco2)cc1 | . | . | / | . | .
CCn1c(SCc2cccc(F)c2)nc2c(c1=O)SCC2 | . | . | . | . | 97
O=c1oc2ccccc2cc1-c1csc(NN=C2CCCCC2)n1 | / | . | . | . | 87
CN(C)c1ccc(C(=S)N2CCOCC2)cc1 | . | . | . | . | 98.8
OC(Cc1cccnc1)(c1ccccc1)c1ccccc1 | . | . | . | . | /
CCCN1CCC(NC(=O)Nc2cc(Cl)ccc2OC)CC1 | . | . | 36 | . | /
COc1ccc(Oc2c(-c3ccc(O)cc3O)n[nH]c2C)cc1 | / | . | . | . | 90
O=C(O)c1ccc(Cl)c(S(=O)(=O)Nc2ccc(OCc3ccccc3)cc2)c1 | / | . | . | . | .
CC/C(C)=N/Nc1nc(-c2cc3cccc(OC)c3oc2=O)cs1 | . | . | / | . | 98.5
c1ccc(CCOn2ccnc2)cc1 | . | . | . | . | .
CCN(CC)C(=O)CC(c1ccc(OC)cc1)c1c(OC)cc(OC)c2ccc(=O)oc12 (centres undefined) | . | . | . | . | /
O=C(Nc1ccc(Cl)cc1)NN1CCCCCC1 | . | . | . | / | /
Cc1ccc(S(=O)(=O)N2CCN(C(=O)COC(=O)c3oc4ccccc4c3C)CC2)cc1 | . | . | . | . | .
COCCN(CCOC)C(=O)c1ccc(CSc2nc3ccccc3s2)cc1 | . | . | . | . | 92
CCOC(=O)C1CCCN(C(=O)CN2C(=O)NC(C)(c3ccc4ccccc4c3)C2=O)C1 (centres undefined) | . | . | . | . | .
O=C(NC1CCN(C(=O)Nc2cccc(Cl)c2)CC1)c1ccco1 | . | . | 58 | . | .
CCc1nnc(N/N=C/c2c(C)[nH]c3ccccc23)n1N | . | . | . | . | 99
CN1CCN(C/C(=C2/N=C(c3ccccc3)OC2=O)N(C)C)CC1 | . | . | / | . | 98
N#Cc1ccc(COC(=O)c2cnc(Cl)c(Cl)c2)cc1 | . | . | 48 | . | .
O=C(CNS(=O)(=O)c1ccc(Br)cc1Cl)OCC(=O)N1CCCC1=O | . | . | . | . | .
Cc1c(CNCCc2ccccc2Cl)c(C(=O)O)c(C)n1-c1ccccc1 | . | . | . | . | /
COC(CN(C(=O)CCl)C(C(=O)NC1CCCCC1)c1ccccc1C)OC (centres undefined) | . | . | . | . | 77
COC(=O)c1cc(S(=O)(=O)N2CCCCC2)c[nH]1 | . | . | . | . | .
COc1cc(OC)cc(C(=O)OCC(=O)NC2CCCCCC2)c1 | . | . | . | / | .
Cc1cc(C)nc(SC(C(=O)O)c2ccccc2)n1 (centres undefined) | . | . | . | . | .
SMILES | Rtt109 Vps75 | CAL PDZ FP-1 | CAL PDZ FP-2 | DYRK1A inh | ALR inh
COC(=O)/C=C1/N/C(=N\c2nc(C)cc(C)n2)N(c2ccc(Cl)cc2)C1=O | . | . | . | . | .
CCN(CC)c1ccc(NC(=O)C2=CCN(S(=O)(=O)c3ccc(F)cc3)CC2)c(C)c1 | . | . | / | . | 87
CCOc1ccc(N(Cc2ccc(OC)cc2)C(=O)c2ccco2)cc1 | . | . | . | . | .
O=C(NNS(=O)(=O)c1ccc2ccccc2c1)c1cc(-c2ccccn2)nc2ccccc12 | . | . | . | . | 96
Cc1cccc(N/C(=N/S(=O)(=O)c2ccccc2)c2ccccc2)n1 | . | . | . | . | .
CC(C)(C)NC(=S)Nc1ccc(Nc2ccccc2)cc1 | . | . | . | . | 99
COC(=O)CSc1ncnc2scc(-c3ccccc3)c12 | . | . | . | . | .
c1cc2c(cc1-c1csc(NNC3=NCCCCC3)n1)OCCO2 | / | / | / | / | 98

From PubChem BioAssay
